Consider 17 compounds from ChEMBL document CHEMBL4706600, “Synthesis, molecular modeling, in vivo study and anticancer activity against prostate cancer of (+) (S)-naproxen derivatives” (Eur J Med Chem, 2020).

Activity calls are given as the source filed them. No cut-off for these calls is given here. A value given as a limit tells only on which side of the number the result lay.

The test system of data set [1] is PC-3. Briefly: Cytotoxicity against human PC-3 cells assessed as reduction in cell viability by […]. It counts as functional, cell-based. The method, boiled down: (§1)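 Growth of PC-3, DU-145 and LNCaP prostate cancer lines read by MTS tetrazolium proliferation assay. Cisplatin served as the positive reference standard.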
The subject of data set [2] is DU-145. Description: Cytotoxicity against human DU-145 cells assessed as reduction in cell viability by […]. It counts as functional, cell-based. The method, boiled down: as §1
The subject of data set [3] is LNCaP. Description: Cytotoxicity against human LNCaP cells assessed as reduction in cell viability by […]. It is filed as functional, cell-based. The method, boiled down:
as §1

Data set [4] addresses Methionine aminopeptidase 2 (Homo sapiens) (UniProt P50579). Description: Inhibition of MetAP2 in human LNCaP cells assessed as reduction in AKT phosphorylation at 5 to 20 uM incubated upto 120 mins by Western blot analysis. It is filed as cell-based. The settings on record: dose 5-20 µM, time min <=120. The method, boiled down: (§2)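 LNCaP cells (1×10^6 per well, n = 3) plated in phenol-red-free RPMI-1640 with 1% FBS for 24 h, then exposed at 5 and 20 µM for 0, 15, 60 and 120 min. Lysates were assayed for total protein, and phosphorylated AKT, ERK, p38 and JNK were detected by Western blot.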
Target sequence in this assay (P50579 2-478 limits assumed): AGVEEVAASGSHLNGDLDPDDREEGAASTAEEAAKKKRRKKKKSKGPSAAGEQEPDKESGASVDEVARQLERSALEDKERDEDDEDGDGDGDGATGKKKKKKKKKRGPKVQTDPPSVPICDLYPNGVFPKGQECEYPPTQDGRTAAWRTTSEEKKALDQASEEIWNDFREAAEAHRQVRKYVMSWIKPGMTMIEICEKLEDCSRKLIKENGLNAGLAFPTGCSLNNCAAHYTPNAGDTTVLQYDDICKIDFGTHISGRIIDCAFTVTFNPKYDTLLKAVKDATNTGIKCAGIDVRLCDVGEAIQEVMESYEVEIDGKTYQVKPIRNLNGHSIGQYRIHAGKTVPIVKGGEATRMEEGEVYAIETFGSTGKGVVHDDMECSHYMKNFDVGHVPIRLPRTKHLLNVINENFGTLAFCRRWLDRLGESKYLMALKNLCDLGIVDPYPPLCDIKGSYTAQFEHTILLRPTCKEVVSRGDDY

Data set [5] has the same target. Description: Inhibition of MetAP2 in human LNCaP cells assessed as reduction in ERK/MAPK phosphorylation at 5 to 20 uM incubated upto 120 mins by Western blot analysis. As to conditions: dose 5-20 µM, time min <=120. It is filed as cell-based. The method, boiled down: as §2
Target sequence in this assay (P50579 2-478 limits assumed): as above
Data set [6] shares this target. Briefly: Inhibition of MetAP2 in human LNCaP cells assessed as reduction in P28/MAPK phosphorylation at 5 to 20 uM incubated upto 120 mins by Western blot analysis. It counts as cell-based. As to conditions: dose 5-20 µM. The method, boiled down:
as §2
Target sequence in this assay (P50579 2-478 limits assumed): as above

For data set [7] the target is unchanged. Briefly: Inhibition of MetAP2 in human LNCaP cells assessed as reduction in JNK/MAPK phosphorylation at 5 to 20 uM incubated upto 120 mins by Western blot analysis. It counts as cell-based. The settings on record: dose 5-20 µM, time min <=120. The method, boiled down: as §2
Target sequence in this assay (P50579 2-478 limits assumed): as above
The subject of data set [8] is LNCaP. Briefly: Induction of apoptosis in human LNCAP cells assessed as up regulation of Bax expression upto 20 uM measured after 6 hrs by Rt-PCR. It is filed as functional, cell-based. The settings on record: dose microM <=20, time 6.0 hrs, TDE = time-dependent effect.
The test system of data set [9] is LNCaP. Description: Induction of apoptosis in human LNCAP cells assessed as up regulation of Caspase 3 expression upto 20 uM measured after 6 hrs by Rt-PCR. It is filed as functional, cell-based. As to conditions: dose microM <=20, time 6.0 hrs, TDE = time-dependent effect.
In data set [10] the test system is LNCaP. Description: Induction of apoptosis in human LNCAP cells assessed as up regulation of Caspase 9 expression upto 20 uM measured after 6 hrs by Rt-PCR. It counts as functional, cell-based. As to conditions: dose microM <=20, time 6.0 hrs, TDE = time-dependent effect.
In data set [11] the test system is LNCaP. Description: Induction of apoptosis in human LNCAP cells assessed as down regulation of Bcl-2 expression upto 20 uM measured after 6 hrs by Rt-PCR. It is filed as functional, cell-based. The settings on record: dose microM <=20, time 6.0 hrs.
Data set [12] in a line: Toxicity in mouse assessed as effect on alkaline phosphatase level measured after 3 days by blood analyser(reference value: 144.50+/- 83.5 u/l). It is filed as tissue-based. The settings on record: 72 h, time 3 day.
Data set [13] can be described thus: Toxicity in mouse assessed as effect on alanine transaminase level measured after 3 days by blood analyser(reference value: 679.50+/- 71.5 u/l). It counts as tissue-based. As to conditions: 72 h, time 3 day.
The nature of data set [14]: Toxicity in mouse assessed as effect on total bilirubin level measured after 3 days by blood analyser(reference value: 0.27+/- 0.05 mg/dl). It counts as tissue-based. The settings on record: 72 h, time 3 day.
Data set [15] in a line: Toxicity in mouse assessed as effect on blood urea nitrogen level measured after 3 days by blood analyser(reference value: 27+/- 2.6 mg/dl). The settings on record: in vivo, 72 h, time 3 day.
Data set [16] in a line: Toxicity in mouse assessed as effect on phosphate level measured after 3 days by blood analyser(reference value: 10.07+/- 1.06 mg/dl). It counts as tissue-based. The settings on record: 72 h, time 3 day.
Data set [17] is described as follows: Toxicity in mouse assessed as effect on keratin level measured after 3 days by blood analyser(reference value: 0.2+/- 0.07 mg/dl). It is filed as tissue-based. The settings on record: 72 h, time 3 day.
Data set [18] is described as follows: Toxicity in mouse assessed as effect on glucose level measured after 3 days by blood analyser(reference value: 192+/- 33 mg/dl). The settings on record: 72 h, time 3 day. It counts as tissue-based.
A short description of data set [19]: Toxicity in mouse assessed as effect on sodium level measured after 3 days by blood analyser(reference value: 148.33+/-1.89 mmol/l). It counts as tissue-based. The settings on record: 72 h, time 3 day.
A short description of data set [20]: Toxicity in mouse assessed as effect on potassium level measured after 3 days by blood analyser(reference value: 10.7+/-2.2 mmol/l). The settings on record: 72 h, time 3 day. It is filed as tissue-based.
A short description of data set [21]: Toxicity in mouse assessed as effect on total protein level measured after 3 days by blood analyser(reference value: 5.7+/-0.4 g/dl). It is filed as tissue-based. The settings on record: 72 h, time 3 day.
Data set [22] is described as follows: Toxicity in mouse assessed as effect on globulin level measured after 3 days by blood analyser(reference value: 3.17+/-0.31 g/dl). It is filed as tissue-based. As to conditions: 72 h, time 3 day.
The subject of data set [23] is LNCaP. Description: Antitumor activity against human LNCaP cells xenografted in mouse assessed as decrease in ROI of cancer tissue at 0.27 mg measured after 15 days by IVIS image analysis. It counts as functional. As to conditions: time 15 day. The method, boiled down:
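LNCaP cells (5×10^6–6×10^6 cells/100 µL) injected subcutaneously into male nude mice; treatment given over 15 days, with controls receiving saline intraperitoneally every 4 days. Cancerous tissue visualized by in vivo imaging (IVIS).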

Data set [24] concerns the target Methionine aminopeptidase 2 (Homo sapiens) (UniProt P50579). Briefly: Inhibition of MetAP2 (unknown origin) incubated measured at 12.5 to 200 uM for 30 mins by spectrophotometric analysis. As to conditions: dose 12.5-200 µM.
Target sequence in this assay (P50579 whole entry, looked up): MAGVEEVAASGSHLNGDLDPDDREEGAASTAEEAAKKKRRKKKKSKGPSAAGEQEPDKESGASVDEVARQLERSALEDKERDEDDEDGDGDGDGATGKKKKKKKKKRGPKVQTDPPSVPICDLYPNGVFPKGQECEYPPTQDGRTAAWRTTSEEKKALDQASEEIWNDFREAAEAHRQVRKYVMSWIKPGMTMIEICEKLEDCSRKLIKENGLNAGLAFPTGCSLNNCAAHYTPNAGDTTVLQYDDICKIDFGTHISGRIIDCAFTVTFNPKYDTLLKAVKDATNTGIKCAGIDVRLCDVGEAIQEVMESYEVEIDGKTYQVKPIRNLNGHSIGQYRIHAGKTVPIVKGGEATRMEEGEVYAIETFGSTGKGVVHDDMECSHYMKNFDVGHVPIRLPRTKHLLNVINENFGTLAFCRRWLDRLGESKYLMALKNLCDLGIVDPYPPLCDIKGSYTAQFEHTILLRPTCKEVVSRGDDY
Data set [25] in a line: Toxicity in mouse assessed as effect on albumin level measured after 15 days by blood analyser(reference value: 2.6+/- 0.36 g/dl). As to conditions: 360 h.

Turning to `COc1cccc(CSc2nnc([C@@H](C)c3ccc4cc(OC)ccc4c3)n2-c2ccc(Cl)cc2)c1`, the IC50 in data set [1] was 138 µM; in data set [2] it was over 400 µM; in data set [3], 162 µM.

Take `COc1ccc2cc([C@H](C)c3nnc(SCc4c(Cl)cccc4Cl)n3-c3cccc(Cl)c3)ccc2c1`: the values for the IC50 in [1], in data set [2] and in [3] were 165 µM, over 400 µM and 73.7 µM, respectively.

In the case of `COc1ccc2cc([C@H](C)c3nnc(SCc4ccc(Cl)cc4)n3-c3ccc(Cl)cc3)ccc2c1`, the values for the IC50 in data set [1], in data set [2] and in data set [3] were 5.8 µM, 109 µM and 110 µM, respectively.

On to `COc1ccc2cc([C@H](C)C(=O)NNC(=S)Nc3ccc(C(F)(F)F)cc3)ccc2c1`, for which the IC50 amounted to 64.3 µM in data set [1], 62.2 µM in data set [2] and 92.8 µM in [3].

For the compound `COc1ccc2cc([C@H](C)c3nnc(SCc4ccc(F)cc4)n3-c3ccc(Cl)cc3)ccc2c1`, the IC50 was 10.8 µM in [1], 33.6 µM in data set [2] and 33.9 µM in data set [3].

Take `COc1ccc2cc([C@H](C)c3nnc(SCc4c(Cl)cccc4Cl)n3-c3ccc(F)cc3)ccc2c1`: the IC50 in data set [1] was determined as 216 µM; in [2] it was 12.2 µM; in [3], 12.2 µM.

Consider `COc1ccc2cc([C@H](C)c3nnc(SCc4ccc(Cl)cc4)n3-c3ccc(F)cc3)ccc2c1`, for which the IC50 is over 400 µM in data set [1], 57.4 µM in data set [2] and over 400 µM in [3].

As for `COc1cccc(CSc2nnc([C@@H](C)c3ccc4cc(OC)ccc4c3)n2-c2ccc(F)cc2)c1`, the concentration for half-maximal inhibition (IC50) in [1] worked out at 211 µM; in data set [2], 19.2 µM; in data set [3], 14.5 µM.

Turning to `COc1ccc(CSc2nnc([C@@H](C)c3ccc4cc(OC)ccc4c3)n2-c2ccc(F)cc2)cc1`, the IC50 in data set [1] is over 400 µM; in data set [2], over 400 µM; in [3], 22.8 µM. Moreover, the inhibition entry in [4] was “inactive”; in data set [5] it was “inactive”; in [6] (time min <=120, in the assay text read “P38/MAPK” for “P28/MAPK”), “inactive”; in data set [7], “inactive”.

With `COc1ccc2cc([C@H](C)c3nnc(SCc4c(C)cc(C)cc4C)n3-c3ccc(F)cc3)ccc2c1`, the IC50 in data set [1] was 43.3 µM; in data set [2] it was 10.2 µM; in data set [3], 2.21 µM. For the same compound, the Activity entry is “Tde” in data set [8]; “Tde” in [9]; “Tde” in data set [10]; 58 U/L in data set [12]; 64.5 U/L in data set [13]; 0.3 mg/dL in data set [14]. Besides, the Activity in data set [15] amounted to 21.5 mg/dL; in data set [16], 7.15 mg/dL; in [17], 0.25 mg/dL; in data set [18] it was 154 mg/dL; in data set [19], 137.5 mmol/L; in data set [20], 5.6 mmol/L. Besides, the Activity in data set [21] was found to be 5.3 g/dL; in data set [22], 3.6 g/dL; in [25], 1.25 g/dL. Moreover, the outcome in [11] was Active. Moreover, the inhibition entry in data set [4], in [5], in data set [6] (time min <=120), in data set [7] and in data set [24] was “Active” in each case. In addition, the “inhibition (INH)” value in data set [23] was 55%.

`COc1ccc2cc([C@H](C)c3nnc(SCc4c(C)cc(C)cc4C)n3-c3cccc(Cl)c3)ccc2c1`: the IC50 in data set [1] was 16.3 µM; in data set [2] it was 93.3 µM; in data set [3] it was over 400 µM.

On to `COc1ccc2cc([C@H](C)c3nnc(SCc4ccc(C)cc4)n3-c3ccc(Cl)cc3)ccc2c1`, for which the IC50 in data set [1] was determined as 8.4 µM; in data set [2], 18.8 µM; in data set [3], 52.2 µM.

In the case of `COc1ccc2cc([C@H](C)c3nnc(SCc4ccc(C)cc4)n3-c3ccc(F)cc3)ccc2c1`, the IC50 was 229 µM in [1], 44.3 µM in [2] and over 400 µM in data set [3].

For the compound `COc1ccc2cc([C@H](C)c3nnc(SCc4ccccc4)n3-c3ccc(Cl)cc3)ccc2c1`, the IC50 in data set [1] is 14.2 µM; in data set [2], 35.8 µM; in data set [3], 50.4 µM.

For `COc1ccc2cc([C@H](C)c3nnc(SCc4c(Cl)cccc4Cl)n3-c3ccc(Cl)cc3)ccc2c1`, the half-inhibitory concentration (IC50) in data set [1] was 34.7 µM; in [2], 36.1 µM; in [3], over 400 µM.

On to `COc1ccc(CSc2nnc([C@@H](C)c3ccc4cc(OC)ccc4c3)n2-c2ccc(Cl)cc2)cc1`, for which the concentration for half-maximal inhibition (IC50) in data set [1] is over 400 µM; in [2], 72.6 µM; in data set [3], over 400 µM.

For `COc1ccc2cc([C@H](C)c3nnc(SCc4ccc(F)cc4)n3-c3ccc(F)cc3)ccc2c1`, the values for the IC50 in data set [1], in data set [2] and in data set [3] were over 400 µM, 60.2 µM and 104 µM, respectively.
